According to ChEMBL document CHEMBL1133169, “A light-inactivated antibiotic” (2000):
Converted amounts (≈) assume the structure as drawn.

Tests used:
Assay type in all cases: functional
[1] = Minimum inhibitory activity towards Bacillus subtilis ATCC 33608
Summary of the method: (§1)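 Broth microdilution in Mueller-Hinton broth, inoculum 5 × 10^5 CFU/mL. MIC taken as the lowest antibiotic concentration preventing growth, judged by absence of turbidity after 24 h at 37 °C.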

Enterococcus faecalis = assay: Minimum inhibitory activity towards Enterococcus faecalis ATCC 29212; summary of the method: as §1
Klebsiella pneumoniae = assay: Minimum inhibitory activity towards Klebsiella pneumoniae ATCC 10031; summary of the method: as §1
Staphylococcus aureus = assay: Minimum inhibitory activity towards Staphylococcus aureus ATCC 25923; summary of the method: as §1

SMILES: CC(=O)OCC1=C(C(=O)O)N2C(=O)[C@@H](NC(=O)[C@@H](Cc3ccccc3)NNC(=O)OCc3ccccc3[N+](=O)[O-])C2SC1 (some centres undefined)
- MIC [1]: 2 µg/mL (≈ 3.26 µM)
- MIC (Enterococcus faecalis): > 32 µg/mL
- MIC (Klebsiella pneumoniae): 32 µg/mL (≈ 52.2 µM)
- MIC (Staphylococcus aureus): 1 µg/mL (≈ 1.63 µM)
